TbMetRS inhib: blocks T. brucei methionyl-tRNA synthetase activity | 360,000 tested, 0.4% active | purified T. brucei MetRS, ATP depletion, Kinase-Glo luminescence | inhibition, % at 11.9 µM | AID 624268;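 active = inhibition above a per-plate cutoff of the control wells' mean inhibition plus 3 SD, cut at about 5.5% in these data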;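 note: 0% = DMSO wells median and 100% = median of wells with control inhibitor compound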
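Measured by: Kinase-Glo luciferase luminescence reporting remaining unconsumed ATP. Material: purified T. brucei MetRS enzyme. Doses: 11.9 µM compound single dose, 0.9% DMSO. Medium: HEPES buffer containing pyrophosphatase, BSA, spermine, DTT. Times: 15 min preincubation, 2 h reaction, all 25 °C. Reagent: methionine, ATP and bulk E. coli tRNA.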
NR1D1 modulator: modulates human Rev-erb alpha binding to DNA; activity, % at 10 µM; P20393; 370,000 tested, 0.79% active; Rev-erbα–FITC-DNA binding, fluorescence polarization, 90 min;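 active = activity above about 14%, limit read from the data; passing the limit was not always enough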;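 note: 0% = DMSO wells with 35 nM protein and 100% = DMSO wells with 750 nM protein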
PG9 Ab binder: binds the HIV-1 gp120 antibody PG9; TR-FRET gp120-PG9 antibody binding; inhibition, % at 6.7 µM; 360,000 tested, 0.43% active; in the data active = inhibition above about 8.5%
Rin1-Abl PPI inh: blocks binding of human Rin1 to Abl | TR-FRET Rin1/Abl binding, biochemical | AID 588664 | inhibition, % at 7.35 µM | P00519+Q13671 | 360,000 tested, 0.4% active; in the data active = inhibition above about 5%, passing the limit was not always enough
PG9 bind confirm: confirmation of small molecules binding HIV-1 gp120 antibody PG9. shares compounds with PG9 Ab binder. inhibition, % at 6.7 µM. 1,500 tested, 90% active. AID 651571. TR-FRET PG9 antibody binding, biochemical; in the data active = inhibition above about 9%
PGV04 Ab binding: binds control antibody PGV04 in PG9 binder counter-screen | shares compounds with PG9 Ab binder | TR-FRET PGV04 antibody-gp120 binding, biochemical | inhibition, % at 6.7 µM | 1,500 tested, 95% active; in the data active = inhibition above about 9.5%
* = called active by the depositor; / = no result given. Shown are actives, neighbours in structure and some others; about 1.8% of the full set was active somewhere.

SMILES | TbMetRS inhib | NR1D1 modulator | PG9 Ab binder | Rin1-Abl PPI inh | PG9 bind confirm | PGV04 Ab binding
O=C(Cn1cnc2ccccc2c1=O)Nc1nc2ccccc2s1 | 0 | 3 | 18* | 3 | 21* | 28*
Cc1ccc(C(=O)NC(C)c2ccccc2)cc1S(=O)(=O)N1CCOCC1 (configuration not stated) | 0 | 1 | 0 | 2 | / | /
CC(=O)CSc1nc(-c2cccs2)c(C#N)c(=O)[nH]1 | 0 | 1 | 49* | -88 | 53* | 65*
O=C(CSc1nc(-c2ccc(F)cc2)nc2ccc(F)cc12)Nc1cccc(C(=O)O)c1 | -1 | 2 | 8 | -7 | / | /
N#Cc1c(-c2ccccc2)nc(SCc2cccc(Cl)c2)[nH]c1=O | 0 | -6 | 8.7* | -9 | 14* | 21*
CC1(C(=O)N2CCC(Oc3cccnc3)CC2)CC1 | / | 3 | / | / | / | /
Cc1ccc2nc(SCC(=O)NCC3CCCO3)c(C#N)cc2c1 (configuration not stated) | -2 | -2 | 13* | -4 | 22* | 36*
O=C(CSc1nc(-c2ccccc2)nc2ccccc12)Nc1cccc(C(=O)O)c1 | 0 | -3 | 16* | -4 | 15* | 22*
Cc1ccc(C(=O)CSc2nc(C)cc(SCc3nnc(-c4ccccc4)o3)n2)cc1 | 0 | 2 | 9.4* | 1 | 15* | 22*
COCCN(CCOC)C(=O)[C@H](CCc1ccccc1)NC(=O)[C@H]1O[C@@H](n2cnc3c(N)ncnc32)[C@H](O)[C@@H]1O | / | 4 | 1 | / | / | /
Cc1cc(N2C(=O)C(O)=C(C(=O)c3cc4ccccc4o3)C2c2ccc([N+](=O)[O-])cc2)no1 (configuration not stated) | 0 | -5 | -3 | 4 | / | /
Cc1ccc(C2C(C(=O)c3cc4ccccc4o3)=C(O)C(=O)N2c2cc(C)on2)cc1 (configuration not stated) | 0 | 5 | 18* | -5 | 29* | 38*
COc1ccc2nc(NC(=O)CSc3nc4ccccc4o3)sc2c1 | -1 | 18 | 21* | -17 | 27* | 45*
Cc1sc2ncnc(N3CCC(C(=O)Nc4ccc(Br)cc4Br)CC3)c2c1C | 0 | 20 | 23* | -3 | 44* | 70*
NC(=O)COC(=O)c1cc(S(=O)(=O)N2CCOCC2)ccc1N1CCCCC1 | -1 | -5 | 1 | -1 | / | /
CC(C)CCNC(=O)NC(=O)COC(=O)c1cc(S(=O)(=O)N2CCOCC2)ccc1N1CCCCC1 | -1 | 15 | 32* | -1 | 28* | 46*
O=C(C1=C(O)C(=O)N(Cc2cccnc2)C1c1cccc(Oc2ccccc2)c1)c1ccco1 (configuration not stated) | 0 | -6 | 13* | -3 | 19* | 28*
O=C(CCC1CCCN(c2ncccn2)C1)N1CCN(c2ccccn2)CC1 (configuration not stated) | -1 | -4 | -1 | 3 | / | /
CC(=O)c1ccc(NC(=O)c2ccc(NC(=O)c3ccco3)cc2)cc1 | 0 | / | / | 3 | / | /
Cc1ccccc1C(=O)N(C)[C@H]1C[C@H]2c3[nH]c4c(-c5ccccc5)cccc4c3CCN2C[C@H]1[C@H](C)O | / | 2 | / | / | / | /
Cc1cccc(C)c1OCC(=O)OCC(=O)c1ccc2c(c1)NC(=O)CO2 | 0 | 0 | -1 | -1 | / | /
CN(C)c1ccc(-c2cccc(C3CC=CC4C3C(=O)N(Cc3ccccc3)C4c3ccc4ccccc4c3)c2)cc1 (configuration not stated) | 0 | 9 | 26* | 2 | 36* | 48*
CSc1ccccc1-c1n[nH]c(=S)o1 | 0 | -3 | 35* | -68 | 40* | 52*
Cc1ccc2nc(-c3ccc(NC(=O)CSc4nc(N)cc(=O)[nH]4)cc3)sc2c1 | 0 | 4 | 0 | -2 | / | /

Screens as filed in PubChem.
